Active and inactive are the calls of the source. The calls are words filed in the database; no cut-off is given here.
Legend:
Type in all cases: cell-based
Homo sapiens [1] = organism: Homo sapiens; assay: Selectivity ratio of IC50 for human RORgamma1 expressed in HEK293 cells to IC50 for PR in human T47D cells assessed as inhibition of progesterone-induced alkaline phosphatase activity
Homo sapiens [2] = organism: Homo sapiens; assay: Selectivity ratio of IC50 for human RORbeta1 expressed in HEK293 cells to IC50 for PR in human T47D cells assessed as inhibition of progesterone-induced alkaline phosphatase activity
[3] = biological target: T1, Nuclear receptor ROR-beta (Homo sapiens, UniProt Q92753); assay: Antagonist activity at human RORbeta1 expressed in HEK293 cells after 24 hrs by luciferase reporter gene assay
T1 sequence (Q92753 whole entry): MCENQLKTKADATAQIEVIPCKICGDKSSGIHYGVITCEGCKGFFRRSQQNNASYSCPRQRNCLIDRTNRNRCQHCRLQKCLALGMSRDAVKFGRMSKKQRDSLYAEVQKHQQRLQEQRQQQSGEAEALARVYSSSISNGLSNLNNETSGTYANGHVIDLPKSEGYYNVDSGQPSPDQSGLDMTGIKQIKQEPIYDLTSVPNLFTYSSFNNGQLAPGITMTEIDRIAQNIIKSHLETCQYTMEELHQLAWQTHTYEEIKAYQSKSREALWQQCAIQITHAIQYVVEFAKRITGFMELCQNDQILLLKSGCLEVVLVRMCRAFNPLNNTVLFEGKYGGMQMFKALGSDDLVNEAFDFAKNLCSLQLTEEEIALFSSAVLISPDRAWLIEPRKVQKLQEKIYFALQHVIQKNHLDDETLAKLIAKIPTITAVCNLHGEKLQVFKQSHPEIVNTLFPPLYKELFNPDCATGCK
In short: (§1)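 Inverse agonism at RORα, RORβ or RORγ measured by reporter gene assay.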

Progesterone receptor = biological target: T2, Progesterone receptor (Homo sapiens, UniProt P06401); assay: Antagonist activity at PR in human T47D cells assessed as inhibition of progesterone-induced alkaline phosphatase activity measured after 24 hrs
T2 sequence (P06401 whole entry): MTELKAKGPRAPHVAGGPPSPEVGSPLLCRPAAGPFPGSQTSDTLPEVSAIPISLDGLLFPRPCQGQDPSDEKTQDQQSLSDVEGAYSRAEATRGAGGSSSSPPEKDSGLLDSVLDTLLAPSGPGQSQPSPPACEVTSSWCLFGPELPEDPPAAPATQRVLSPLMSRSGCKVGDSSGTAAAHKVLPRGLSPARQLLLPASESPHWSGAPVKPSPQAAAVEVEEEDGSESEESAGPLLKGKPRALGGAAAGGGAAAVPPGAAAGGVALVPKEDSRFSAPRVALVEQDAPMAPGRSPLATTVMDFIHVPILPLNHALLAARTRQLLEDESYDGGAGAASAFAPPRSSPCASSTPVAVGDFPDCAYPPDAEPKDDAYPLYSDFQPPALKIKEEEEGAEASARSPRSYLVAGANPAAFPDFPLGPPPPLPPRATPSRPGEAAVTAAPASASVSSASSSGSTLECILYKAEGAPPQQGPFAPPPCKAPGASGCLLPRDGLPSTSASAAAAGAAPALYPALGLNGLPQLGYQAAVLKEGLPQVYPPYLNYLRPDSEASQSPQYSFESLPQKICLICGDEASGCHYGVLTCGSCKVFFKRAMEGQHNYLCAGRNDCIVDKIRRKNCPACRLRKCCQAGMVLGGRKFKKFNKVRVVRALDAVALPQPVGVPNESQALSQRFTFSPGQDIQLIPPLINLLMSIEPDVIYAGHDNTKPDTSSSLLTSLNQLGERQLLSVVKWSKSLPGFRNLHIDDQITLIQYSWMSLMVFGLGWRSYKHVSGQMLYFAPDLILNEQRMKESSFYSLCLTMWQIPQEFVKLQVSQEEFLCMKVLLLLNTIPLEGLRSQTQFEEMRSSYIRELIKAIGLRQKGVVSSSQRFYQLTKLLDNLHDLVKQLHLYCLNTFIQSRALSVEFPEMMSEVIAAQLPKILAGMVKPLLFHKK

Homo sapiens [4] = organism: Homo sapiens; assay: Selectivity ratio of IC50 for human GAL4N-fused LXRalpha LBD expressed in HEK293 cells to IC50 for PR in human T47D cells assessed as inhibition of progesterone-induced alkaline phosphatase activity
[5] = biological target: T3, Progesterone receptor (Homo sapiens) (UniProt P06401); assay: Antagonist activity at PR in human T47D cells assessed as inhibition of progesterone-induced beta1-Na/K-ATPase expression at 0.1 to 10 uM measured after 24 hrs by Western blot analysis
T3 sequence (whole entry): T2 sequence (P06401 whole entry)
In short: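 Validation in T47D cells by Western blotting of the β1 subunit of Na/K-ATPase, a PR-regulated protein.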

[6] = biological target: T4, Nuclear receptor ROR-alpha (Homo sapiens) (UniProt P35398); assay: Antagonist activity at human RORalpha1 expressed in HEK293 cells at 20 uM after 24 hrs by luciferase reporter gene assay; in short: as §1
T4 sequence (whole entry): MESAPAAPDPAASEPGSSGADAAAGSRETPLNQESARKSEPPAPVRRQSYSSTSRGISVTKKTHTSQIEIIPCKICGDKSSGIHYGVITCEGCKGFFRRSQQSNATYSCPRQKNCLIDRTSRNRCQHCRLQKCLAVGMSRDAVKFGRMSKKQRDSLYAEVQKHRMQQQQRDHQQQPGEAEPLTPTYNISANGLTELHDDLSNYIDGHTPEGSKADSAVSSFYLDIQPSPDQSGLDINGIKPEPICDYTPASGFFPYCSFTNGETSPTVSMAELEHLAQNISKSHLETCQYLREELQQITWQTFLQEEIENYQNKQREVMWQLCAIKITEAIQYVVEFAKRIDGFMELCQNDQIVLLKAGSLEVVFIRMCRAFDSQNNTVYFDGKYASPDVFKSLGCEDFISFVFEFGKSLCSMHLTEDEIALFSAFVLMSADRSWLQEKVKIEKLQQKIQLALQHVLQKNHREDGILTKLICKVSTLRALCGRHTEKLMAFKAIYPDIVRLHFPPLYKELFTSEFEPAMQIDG

Homo sapiens [7] = organism: Homo sapiens; assay: Selectivity ratio of IC50 for human CMX-AR expressed in HEK293 cells to IC50 for PR in human T47D cells assessed as inhibition of progesterone-induced alkaline phosphatase activity
Homo sapiens [8] = organism: Homo sapiens; assay: Selectivity ratio of IC50 for human CMX-GRalpha expressed in HEK293 cells to IC50 for PR in human T47D cells assessed as inhibition of progesterone-induced alkaline phosphatase activity
Homo sapiens [9] = organism: Homo sapiens; assay: Selectivity ratio of IC50 for human RORalpha1 expressed in HEK293 cells to IC50 for PR in human T47D cells assessed as inhibition of progesterone-induced alkaline phosphatase activity

Structure (SMILES) | Ratio IC50 (Homo sapiens [1]) | Ratio IC50 (Homo sapiens [2]) | IC50 [3] | IC50 (Progesterone receptor) | Ratio IC50 (Homo sapiens [4]) | inhibition [5] | Activity [6] | Ratio IC50 (Homo sapiens [7]) | Ratio IC50 (Homo sapiens [8]) | Ratio IC50 (Homo sapiens [9])
Cc1cc(C(O)(C(F)(F)F)C(F)(F)F)cc2c1[nH]c(=O)c1cc(F)ccc12 | > 300 | > 300 | > 20000 nM | 46 nM | > 300 | Active | inactive | > 30 | > 300 | > 300
Cc1cc(C(O)(C(F)(F)F)C(F)(F)F)cc2c3ccc(F)cc3c(=O)n(C)c12 | > 300 | > 300 | > 20000 nM | 27 nM | > 300 | Active | inactive | > 10 | > 300 | > 300
Cc1cc(C(O)(C(F)(F)F)C(F)(F)F)cc2c1[nH]c(=O)c1ccccc12 | > 100 | > 100 | > 20000 nM | 150 nM | > 100 | Active | inactive | > 100 | > 100 | > 100

Reference: ChEMBL document CHEMBL4145662, “Novel Nonsteroidal Progesterone Receptor (PR) Antagonists with a Phenanthridinone Skeleton” (ACS Med Chem Lett, 2018)
